Source: PubChem
KCNQ1 block: blocks the human KCNQ1 potassium channel. B-score at 10 µM. 310,000 compounds, 1.3% hits. CHO-K1 KCNQ1, FluxOR thallium flux fluorescence; stronger effect = higher value. P51787;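 active means compounds whose thallium flux B-score, printed positive for inhibition, exceeds three library SD while starting fluorescence stays within three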;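 further: channel opened by potassium depolarization with thallium stimulus after 20 min compound exposure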
hERG protect: shields human hERG channel from block by proarrhythmic agents; 310,000 compounds, 0.51% hits; AID 1511; activation (rescue from dofetilide block), less the hit threshold, % at 10 µM; CHO-hERG, FluxOR thallium flux, dofetilide IC70 present;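 active means activation above the mean of controls blocked by dofetilide plus 5 SD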;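 further: thallium influx through hERG after potassium depolarization seen as dye fluorescence rise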
Target sequence (Q12809 whole entry, looked up): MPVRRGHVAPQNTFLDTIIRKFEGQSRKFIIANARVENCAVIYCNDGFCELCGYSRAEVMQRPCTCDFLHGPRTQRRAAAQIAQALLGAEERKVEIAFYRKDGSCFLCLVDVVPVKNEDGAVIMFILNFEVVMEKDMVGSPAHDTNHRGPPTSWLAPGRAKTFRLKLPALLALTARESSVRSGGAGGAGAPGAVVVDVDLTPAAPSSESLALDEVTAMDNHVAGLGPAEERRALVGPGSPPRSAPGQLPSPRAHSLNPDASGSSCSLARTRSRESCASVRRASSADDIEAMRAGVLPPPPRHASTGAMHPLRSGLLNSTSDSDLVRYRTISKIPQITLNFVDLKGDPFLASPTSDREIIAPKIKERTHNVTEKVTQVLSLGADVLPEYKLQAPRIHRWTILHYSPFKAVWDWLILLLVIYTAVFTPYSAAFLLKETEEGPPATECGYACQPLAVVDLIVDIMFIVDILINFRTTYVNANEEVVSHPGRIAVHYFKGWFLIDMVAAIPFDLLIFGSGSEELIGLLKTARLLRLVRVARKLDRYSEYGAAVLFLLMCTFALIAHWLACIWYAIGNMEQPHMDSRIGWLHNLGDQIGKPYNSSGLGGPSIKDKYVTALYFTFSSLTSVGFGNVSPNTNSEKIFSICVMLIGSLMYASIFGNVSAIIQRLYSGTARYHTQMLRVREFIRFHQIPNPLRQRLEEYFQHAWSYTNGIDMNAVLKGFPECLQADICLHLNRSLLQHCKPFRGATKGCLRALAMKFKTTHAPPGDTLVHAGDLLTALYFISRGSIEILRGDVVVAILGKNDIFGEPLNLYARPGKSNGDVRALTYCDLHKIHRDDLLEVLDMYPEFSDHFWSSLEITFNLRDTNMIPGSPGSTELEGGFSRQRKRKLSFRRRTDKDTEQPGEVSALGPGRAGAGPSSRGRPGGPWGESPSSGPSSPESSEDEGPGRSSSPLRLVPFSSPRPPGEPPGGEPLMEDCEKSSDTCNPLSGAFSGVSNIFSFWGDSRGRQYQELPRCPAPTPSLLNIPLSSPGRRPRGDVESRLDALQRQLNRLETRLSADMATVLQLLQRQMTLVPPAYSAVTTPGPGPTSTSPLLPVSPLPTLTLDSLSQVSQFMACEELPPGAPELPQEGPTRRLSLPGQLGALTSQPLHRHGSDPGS
KCC2 mod: modulators of human KCC2 chloride dependent transport; Q9H2X9; B-score of Tl+ flux slope (higher = more flux/activation; lower = inhibition) at 10 µM; KCC2 cells, thallium flux FluoZin-2 fluorescence; 190,000 compounds, 2.2% hits;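 active means thallium flux slope and its plate-corrected score both differing from the plate sample mean at a set confidence after two filtering rounds, in either direction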;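 further: slope of fluorescence scaled to starting intensity during 10 to 20 s after thallium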
SUMO Mot1 rescue: blocks SUMOylation pathway, rescuing yeast Mot1-301 growth; S. cerevisiae Mot1-301 growth rescue, ATP luminescence, 38.5C; percent above DMSO median, 100 means doubled; growth rescue, % at 18.8 µM; 320,000 compounds, 1% hits; AID 2716;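 active means every valid replicate shows activation above 250% relative to neutral control wells; inactive means the rest, any valid replicate at or below 250%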;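 further: OY570 slx delta 5 strain wells were the positive control but not used for scaling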
AI-2 QS mod: Vibrio harveyi AI-2 quorum sensing modulation; Vibrio harveyi JMH597 AI-2 luminescence/OD600 ratio, 9 h; stronger effect = lower value; strain lacks LuxN and CqsS sensors; 0 = neutral-control median; 300,000 compounds, 0.4% hits; activity change, % at 7.5 µM; in the data active means activity change below about -75%, passing the limit was not always enough; inconclusive means no clear call, values can overlap the other calls;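 further: luminescence divided by OD600 gain over 9 h not by final OD600 alone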
KCNQ1 act: potentiators or activators of human KCNQ1 potassium channel | 310,000 compounds, 0.35% hits | CHO-K1 KCNQ1, thallium flux FluxOR fluorescence; stronger effect = higher value | P51787 | B-score at 10 µM;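 active means fluorescence ratio B-score, a plate-corrected score, at least three library SD, with initial intensity B-score within 5 SD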
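Assay system: CHO-K1 cells stably expressing KCNQ1; Medium: assay buffer with matched DMSO; Also added: K+/Tl+ depolarizing stimulus; Dosing: single dose; Timing: dye 90 min, compound 20 min, room temperature; Measured by: kinetic FluxOR thallium fluorescence, 10-s 1-Hz baseline, 110-s post-stimulus read; Read-out: peak-minus-minimum fluorescence over initial fluorescence, negative-control normalized, B-scored.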
KCC2 sec1: confirmation of human KCC2 transport modulators. shares compounds with KCC2 mod. HEK293-KCC2, thallium flux, FluoZin2 fluorescence; stronger effect = higher value. normalised thallium flux (F/F0 slope) at 10 µM. 3,700 compounds, 15% hits. AID 1713;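 active means thallium flux slope above the same plate's solvent-only control mean plus 3 SD; inconclusive means the two replicate wells disagree; inactive means no significant difference from solvent-only control wells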
KCC2 bumet counter: thallium flux despite bumetanide block in KCC2 cells, secondary assay 3; shares compounds with KCC2 mod; 3,700 compounds, 49% hits; HEK293-KCC2 + bumetanide/ouabain, thallium flux FluoZin2; stronger effect = higher value; normalized thallium flux at 10 µM;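 active means thallium entry rate above the same plate's blocked-transporter control wells by more than 3 SD; inconclusive means the two repeat wells disagree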;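 further: raw slope of fluorescence over initial fluorescence between 10 and 20 s after thallium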
KCC2 secondary2: confirmation of human KCC2 transport modulators | shares compounds with KCC2 mod | HEK293-KCC2, thallium flux FluoZin2 fluorescence; actives lie on both sides; F/F0 rise rate, 10–20 s post-thallium | normalized thallium flux at 10 µM | 3,700 compounds, 23% hits | AID 1715;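 active means thallium flux slope more than 3 SD above or below the plate's solvent-only control mean, mostly below; inconclusive means the two repeat wells disagreed; inactive means no significant shift from solvent-only controls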;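 further: raw slope with 0.1% DMSO as baseline and bumetanide as block control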
HEK293 Tl flux: acts in parental HEK cells, KCC2 counter-screen. shares compounds with KCC2 mod. HEK293 parental cells, thallium flux FluoZin2, ouabain; baseline-ratio fluorescence slope, 10–20 s after thallium. thallium flux rate (normalised fluorescence) at 10 µM. 3,700 compounds, 46% hits. AID 1716;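 active means thallium flux rate significantly above the same plate's solvent-only control wells, beyond their mean plus 3 SD; inconclusive means the two replicate wells gave conflicting results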
KCC2 ouabain: confirmation of human KCC2 modulators with ouabain; shares compounds with KCC2 mod; HEK293-KCC2, thallium flux FluoZin2 fluorescence; bidirectional: low = inhibitor, high = activator; raw Tl+ flux slope (below DMSO = inhibition, above = activation) at 10 µM; 3,700 compounds, 48% hits;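 active means thallium flux slope beyond 3 SD from same-plate DMSO control mean in most replicates, usually higher, sometimes lower; inconclusive means repeat tests gave conflicting results; inactive means no significant difference from controls in most replicates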;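 further: slope of initial-normalized fluorescence between seconds 10 and 20 after thallium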
HEK293 Tl flux2: counter-screen for KCC2 modulators: effect in parental HEK293 cells. shares compounds with KCC2 mod. thallium flux FluoZin-2 fluorescence slope. thallium flux slope at 10 µM. 3,700 compounds, 33% hits;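 active means thallium flux slope above the same plate's solvent-control mean plus 3 SD in both duplicate wells; inconclusive means duplicate wells that disagreed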;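 further: run without ouabain in cells lacking the KCC2 cotransporter; slope of fluorescence scaled to its starting value between 10 and 20 s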
* marks the source's active call; other numbers are inactive results; i = inactive; ? = inconclusive; nt = not tested or not shown. Most compounds without a hit are left out; they make up all but 4.2% or so of the library.

SMILES	KCNQ1 block	hERG protect	KCC2 mod	SUMO Mot1 rescue	AI-2 QS mod	KCNQ1 act	KCC2 sec1	KCC2 bumet counter	KCC2 secondary2	HEK293 Tl flux	KCC2 ouabain	HEK293 Tl flux2
O/N=C(\c1ccccc1)c1nccc2ccccc12	i	-9	nt	2	5	i	nt	nt	nt	nt	nt	nt
CC(C)c1ccc(CN2CCC(Oc3ccc(C(=O)N4CCCC4)cc3)CC2)cc1	i	-12	nt	-8	14	i	nt	nt	nt	nt	nt	nt
CN1/C(=C/c2cccc[n+]2CCO)Sc2ccccc21	i	-4	nt	-3	1	i	nt	nt	nt	nt	nt	nt
Cc1ccc(C2CC2c2n[nH]c(=S)n2-c2cccc(Cl)c2)cc1 (configuration not stated)	i	-6	5.6*	-5	17	i	0.0077	0.027*	0.03	0.011*	?	0.0099
O=C(Nc1nc(-c2ccccc2)cs1)c1cccs1	i	-13	-1.2	248	-1	i	?	0.0094*	0.031	0.0073	?	0.0099
COc1cc(OC)c(NC(=O)c2sc3ncn(CC(=O)N4CCOCC4)c(=O)c3c2C)cc1Cl	i	-5	nt	-4	6	i	nt	nt	nt	nt	nt	nt
Cc1ccc2nc(NC(=O)c3ccccn3)sc2c1	i	-4	7.9*	-31	26	i	?	0.041*	0.032	0.018*	0.036*	0.011*
O=C(CCCN1C(=O)c2ccccc2C1=O)Nc1nnc(C2CC2)s1	i	-8	-0.84	104	-14	i	nt	nt	nt	nt	nt	nt
Cc1ccc(C(C#N)c2ccc3c(C(F)(F)F)cc(C(F)(F)F)nc3n2)cc1 (configuration not stated)	i	10*	13*	-10	52	43*	0.022*	0.065*	?	0.017*	0.033*	0.016*
CCOC(=O)N1CCN(Cc2nc(N)nc(Nc3ccc(Oc4ccccc4)cc3)n2)CC1	nt	nt	-4.1*	18	nt	nt	0.0065	0.0038	0.028	0.0073	0.017	0.0096
Cc1ccc(/C=C/C(=O)Nc2cc(S(N)(=O)=O)ccc2O)cc1	i	-15	0.019	0	19	i	nt	nt	nt	nt	nt	nt
c1ccc(-c2nc3ccccc3[nH]2)cc1	i	-4	nt	6	30	i	nt	nt	nt	nt	nt	nt
C/C(=N/NC(=O)c1cccs1)c1ccco1	i	-7	4.7*	-13	5	i	0.0086	0.015*	0.032	?	?	0.011*
CC1=CC(c2ccc(Cl)cc2)n2nc(NC(=O)c3ccccc3)nc2N1 (configuration not stated)	i	-14	nt	-19	25	i	nt	nt	nt	nt	nt	nt
COc1ccc(-c2nn(-c3ccccc3)cc2/C=C(\CC(=O)O)c2nc3ccccc3s2)cc1OC	i	-19	-3.8*	62	25	i	0.007	0.006	0.031	?	0.014*	0.01
O=C(NC1CCCCC1)c1ccc(CN2CCOCC2)cc1	nt	nt	-2.8*	54	nt	nt	0.0098	0.0066	0.034	0.0078	0.022	0.011
O=C(NC1CC1)c1cc2c(s1)-c1ccccc1OC2	i	-2	nt	-7	13	i	0.0071	0.0059	0.035	0.0039	0.017*	0.011
CC1CCc2sc(-c3n[nH]c(=S)o3)cc2C1 (configuration not stated)	i	7.4*	39*	2	60	i	0.021*	0.1*	0.032	0.03*	0.053*	0.015*
C/C(=N\NC(=S)Nc1cc(S(=O)(=O)N2CCOCC2)ccc1Cl)c1ccc(N2CCOCC2)cc1	i	-13	1.4	-22	31	i	nt	nt	nt	nt	nt	nt
Cc1cc(NC(=O)CCC(=O)N(CC(=O)NCC2CCCO2)c2ccc(C(C)C)cc2)no1 (configuration not stated)	i	-5	nt	245	3	i	nt	nt	nt	nt	nt	nt
Cc1cc(=O)oc(C)c1C(=O)Nc1cccc(F)c1	i	-10	0.48	-3	0	i	nt	nt	nt	nt	nt	nt
O=C(NC(=S)Nc1nc2ccc(F)cc2s1)c1ccco1	i	40*	41*	3	14	47*	?	0.13*	0.097*	0.092*	0.11*	0.089*
CSc1nnc(NC(=O)c2ccc(S(=O)(=O)N3CCOCC3)cc2)s1	i	-5	nt	126	15	i	nt	nt	nt	nt	nt	nt
O=C(CN(Cc1ccccc1)S(=O)(=O)c1ccc2c(c1)OCCO2)Nc1ccc2c(c1)OCCO2	i	-4	nt	-3	-1	i	0.0066	0.0041	0.025*	0.0062*	?	0.0093
CN(Cc1ccccc1)C(=O)c1ccc(NC(=O)C2CCN(C(=O)OC(C)(C)C)CC2)cc1	nt	nt	nt	20	nt	nt	nt	nt	nt	nt	nt	nt
SMILES	KCNQ1 block	hERG protect	KCC2 mod	SUMO Mot1 rescue	AI-2 QS mod	KCNQ1 act	KCC2 sec1	KCC2 bumet counter	KCC2 secondary2	HEK293 Tl flux	KCC2 ouabain	HEK293 Tl flux2
O=C(NC(=O)c1ccncc1)NC(c1ccccc1)c1ccccc1	i	-2	-4.8*	113	14	i	0.0076	0.007	0.029	?	0.02	0.0097
Cc1cc(/N=C/C=C2\N(C)c3ccccc3C2(C)C)n(CCC#N)n1	i	-12	-3.6*	12	6	i	0.0078	0.0051	0.03	0.0056*	?	0.0096
CCOC(=O)c1ccc(NC(=S)NC(=O)c2nn(CC)cc2Br)cc1	i	-5	6*	-6	14	i	0.011	0.0097*	0.034	0.0092*	0.025	0.012*
CC1(C)CC(=O)N(c2cccc(Cl)c2)C(=O)C1	i	-4	nt	-4	22	i	nt	nt	nt	nt	nt	nt
O=C(Nc1nnc(-c2ccco2)o1)c1ccc(Cl)cc1	i	-10	29*	-30	?	i	0.032*	0.069*	?	0.031*	0.06*	0.017*
CC(=O)c1c(C)[nH]c(C(=O)Nc2nc(-c3ccc(Cl)cc3)cs2)c1C	i	-25	-2.6	-1	21	i	nt	nt	nt	nt	nt	nt
CCOc1ccc(Nc2n[nH]c(=S)s2)cc1	i	-3	-5.3*	-3	24	i	?	0.0053	0.02*	0.0083	?	0.011
